Measurements taken from ChEMBL document CHEMBL3271978, “Synthesis and some pharmacological properties of [4-homoserine]oxytocin” (J Med Chem, 1977).
Positions of bridges follow the written chain, without caps; N, C: chain ends. Non-standard residues stand in square brackets, D forms with d. Residues, ends and D or L forms follow the SMILES beside them. hSer = N[C@@H](CCO)C(=O)O

Assays:
[1] = Ratio of oxytocic potency in rat uterus to antidiuretic activity in iv dosed hydrated rat anesthetized with ethanol
Rattus norvegicus [2] = experiment: Oxytocic activity in iv dosed lactating rat anesthetized with pentobarbital assessed as milk ejection; assay type: functional
Outline: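 Lactating rats anesthetized with pentobarbital received peptide by intravenous injection; milk-ejection response measured relative to USP posterior pituitary reference standard.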

[3] = Ratio of oxytocic potency in rat uterus to vasopressor activity in phenoxybenzamine-treated rat under urethane anesthesia
[4] = Oxytocic potency in rat uterus; assay type: functional
Outline: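 Isolated rat uterus suspended in bath solution without Mg2+; oxytocic activity assayed against USP posterior pituitary reference standard.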

[5] = Oxytocic potency in rat uterus in presence of 0.5 mM Mg2+; assay type: functional
Outline: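 Isolated rat uterus suspended in solution containing 0.5 mM Mg2+; oxytocic activity assayed against USP posterior pituitary reference standard.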

Rattus norvegicus [6] = experiment: Antidiuretic activity in iv dosed hydrated rat anesthetized with ethanol; assay type: ADME, organism-based, Urine; conditions: in vivo
Rattus norvegicus [7] = species on record: Rattus norvegicus; experiment: Vasopressor activity in phenoxybenzamine-treated rat under urethane anesthesia; assay type: ADME, organism-based; conditions: in vivo
Outline: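 Rats pretreated with phenoxybenzamine, under urethane anesthesia; pressor response assayed against USP posterior pituitary reference standard.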

CC[C@H](C)[C@@H]1NC(=O)[C@H](Cc2ccc(O)cc2)NC(=O)[C@@H](N)CSSC[C@@H](C(=O)N2CCC[C@H]2C(=O)N[C@@H](CC(C)C)C(=O)NCC(N)=O)NC(=O)[C@H](CC(N)=O)NC(=O)[C@H]([C@@H](C)O)NC1=O (H-CYITNCPLG-NH2; disulfide 1-6)
Ratio [1]: 510
Activity (Rattus norvegicus [2]): 543 U/mg
Ratio [3]: 2150
Activity [4]: 923 U/mg
Activity [5]: 719 U/mg
Activity (Rattus norvegicus [6]): 1.8 U/mg
Activity (Rattus norvegicus [7]): 0.43 U/mg

CC[C@H](C)[C@@H]1NC(=O)[C@H](Cc2ccc(O)cc2)NC(=O)[C@@H](N)CSSC[C@@H](C(=O)N2CCC[C@H]2C(=O)N[C@@H](CC(C)C)C(=O)NCC(N)=O)NC(=O)[C@H](CC(N)=O)NC(=O)[C@H](CCO)NC1=O (H-CYI[hSer]NCPLG-NH2; disulfide 1-6)
Ratio [1]: 520
Activity (Rattus norvegicus [2]): 357 U/mg
Ratio [3]: 5950
Activity [4]: 125 U/mg
Activity [5]: 380 U/mg
Activity (Rattus norvegicus [6]): 0.24 U/mg
Activity (Rattus norvegicus [7]): 0.021 U/mg

CC[C@H](C)[C@@H]1NC(=O)[C@H](Cc2ccc(O)cc2)NC(=O)[C@@H](N)CSSC[C@@H](C(=O)N2CCC[C@H]2C(=O)N[C@@H](CC(C)C)C(=O)NCC(N)=O)NC(=O)[C@H](CC(N)=O)NC(=O)[C@H](CCC(N)=O)NC1=O [OXYTOCIN]
Activity (Rattus norvegicus [2]): 474 U/mg
Activity [4]: 520 U/mg
Activity [5]: 486 U/mg
Activity (Rattus norvegicus [6]): 4 U/mg

CC[C@H](C)[C@@H]1NC(=O)[C@H](Cc2ccc(O)cc2)NC(=O)[C@@H](N)CSSC[C@@H](C(=O)N2CCC[C@H]2C(=O)N[C@@H](CC(C)C)C(=O)NCC(N)=O)NC(=O)[C@H](CC(N)=O)NC(=O)[C@H](CO)NC1=O (H-CYISNCPLG-NH2; disulfide 1-6)
Ratio [1]: 80
Activity (Rattus norvegicus [2]): 255 U/mg
Ratio [3]: >1950
Activity [4]: 148 U/mg
Activity [5]: 331 U/mg
Activity (Rattus norvegicus [6]): 0.06 U/mg
Activity (Rattus norvegicus [7]): 0.028 U/mg

CC[C@H](C)[C@@H]1NC(=O)[C@H](Cc2ccc(O)cc2)NC(=O)[C@@H](N)CSSC[C@@H](C(=O)N2CCC[C@H]2C(=O)N[C@@H](CC(C)C)C(=O)NCC(N)=O)NC(=O)[C@H](CC(N)=O)NC(=O)[C@H](CC(N)=O)NC1=O (H-CYINNCPLG-NH2; disulfide 1-6)
Ratio [1]: 929
Activity (Rattus norvegicus [2]): 300 U/mg
Ratio [3]: 823
Activity [4]: 108 U/mg
Activity [5]: 490 U/mg
Activity (Rattus norvegicus [6]): 0.044 U/mg
Activity (Rattus norvegicus [7]): 0.12 U/mg
